The source made the active and inactive calls. The rule behind the calls is not given here.
Key:
[1] = target: T1, Peroxisome proliferator-activated receptor gamma (Homo sapiens) (UniProt P37231); assay: (§1) Binding affinity to recombinant PPARy LBD (unknown origin) expressed in Escherichia coli BL21 DE3 using pre-irradiated compound by ITC assay
T1 sequence (whole entry): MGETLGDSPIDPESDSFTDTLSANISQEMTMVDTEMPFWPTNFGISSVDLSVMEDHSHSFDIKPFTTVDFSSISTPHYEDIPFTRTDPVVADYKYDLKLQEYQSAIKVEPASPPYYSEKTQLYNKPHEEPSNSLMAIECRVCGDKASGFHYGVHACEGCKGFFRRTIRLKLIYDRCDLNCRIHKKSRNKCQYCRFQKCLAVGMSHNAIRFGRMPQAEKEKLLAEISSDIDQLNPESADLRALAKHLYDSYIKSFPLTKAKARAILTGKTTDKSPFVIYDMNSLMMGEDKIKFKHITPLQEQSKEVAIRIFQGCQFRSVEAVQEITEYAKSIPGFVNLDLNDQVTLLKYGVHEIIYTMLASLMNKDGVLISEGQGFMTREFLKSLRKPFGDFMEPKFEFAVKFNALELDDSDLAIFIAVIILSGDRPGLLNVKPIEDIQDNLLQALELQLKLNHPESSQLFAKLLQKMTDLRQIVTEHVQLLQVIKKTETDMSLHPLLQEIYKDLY
Summary of the method: (§2)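 ITC at 25 °C: 300 µM compound, pre-irradiated 5 min at 365 nm, titrated into 64 µM His-tag-cleaved PPARγ LBD (aa 234–505, E. coli BL21 DE3 with GroEL/ES, IMAC plus gel filtration) in 25 mM HEPES pH 7.5, 150 mM KF, 5 mM DTT, 10% glycerol, 1% DMSO. 31 injections (1.0 then 2.5 µL), 300 s apart, 75 rpm; buffer control.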

[2] = target: T1, Peroxisome proliferator-activated receptor gamma (Homo sapiens); assay: Agonist activity at PPARy in human HepG2 cells transfected with human PPRE at 10 uM incubated for 14 to 16 hrs using pre-irradiated compound by firefly luciferase reporter gene assay; format: cell-based; details: filed as agonist, time hrs 14-16
Summary of the method: (§3)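 HepG2 cells on collagen-coated wells, transfected (Lipofectamine 3000) with PPRE1-pGL3 (human full-length PPRE driving firefly luciferase) plus pRL-SV40; endogenous PPARγ/RXR, no overexpression. Compound in Opti-MEM, 0.1% DMSO, 14–16 h; cis state held by 75 ms 370 nm pulses every 15 s. Firefly/Renilla normalised, fold activation over DMSO control; rosiglitazone reference.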

[3] = target: T2, Peroxisome proliferator-activated receptor gamma (Homo sapiens, UniProt P37231); assay: Agonist activity at PPARgamma (unknown origin) expressed in HEK293T cells incubated for 14 to 16 hrs under irradiation by hybrid Gal4 reporter gene assay; format: cell-based
T2 sequence (P37231 whole entry): T1 sequence (whole entry)

[4] = target: T3, Peroxisome proliferator-activated receptor delta (Homo sapiens) (UniProt Q03181); assay: Agonist activity at PPARdelta (unknown origin) expressed in HEK293T cells at 10 uM incubated for 14 to 16 hrs under irradiation by hybrid Gal4 reporter gene assay; format: cell-based; details: time hrs 14-16
T3 sequence (whole entry): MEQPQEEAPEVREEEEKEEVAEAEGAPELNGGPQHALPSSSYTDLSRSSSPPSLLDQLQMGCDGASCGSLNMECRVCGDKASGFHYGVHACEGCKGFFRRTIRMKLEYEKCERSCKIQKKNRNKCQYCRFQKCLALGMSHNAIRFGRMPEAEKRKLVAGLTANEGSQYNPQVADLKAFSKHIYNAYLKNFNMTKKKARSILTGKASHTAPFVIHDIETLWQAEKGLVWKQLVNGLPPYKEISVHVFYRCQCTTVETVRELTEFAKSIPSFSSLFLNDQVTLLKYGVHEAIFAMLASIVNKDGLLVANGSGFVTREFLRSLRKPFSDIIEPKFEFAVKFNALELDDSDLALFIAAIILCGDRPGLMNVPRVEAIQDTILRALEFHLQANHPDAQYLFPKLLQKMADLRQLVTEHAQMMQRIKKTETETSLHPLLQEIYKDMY
Summary of the method: (§4)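 HEK293T cells transfected (Lipofectamine LTX) with Gal4 fusion of human PPARα or PPARδ hinge region + LBD, pFR-Luc reporter and pRL-SV40; compound added in Opti-MEM with 0.1% DMSO 5 h post-transfection, 14–16 h incubation. Dual-Glo luciferase; firefly/Renilla ratio gives RLU, fold activation vs DMSO control. Duplicates, ≥2 independent repeats.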

[5] = target: T4, Peroxisome proliferator-activated receptor alpha (Homo sapiens) (UniProt Q07869); assay: Agonist activity at PPARalpha (unknown origin) expressed in HEK293T cells at 10 uM incubated for 14 to 16 hrs under irradiation by hybrid Gal4 reporter gene assay; format: cell-based; details: time hrs 14-16; summary of the method: as §4
T4 sequence (whole entry): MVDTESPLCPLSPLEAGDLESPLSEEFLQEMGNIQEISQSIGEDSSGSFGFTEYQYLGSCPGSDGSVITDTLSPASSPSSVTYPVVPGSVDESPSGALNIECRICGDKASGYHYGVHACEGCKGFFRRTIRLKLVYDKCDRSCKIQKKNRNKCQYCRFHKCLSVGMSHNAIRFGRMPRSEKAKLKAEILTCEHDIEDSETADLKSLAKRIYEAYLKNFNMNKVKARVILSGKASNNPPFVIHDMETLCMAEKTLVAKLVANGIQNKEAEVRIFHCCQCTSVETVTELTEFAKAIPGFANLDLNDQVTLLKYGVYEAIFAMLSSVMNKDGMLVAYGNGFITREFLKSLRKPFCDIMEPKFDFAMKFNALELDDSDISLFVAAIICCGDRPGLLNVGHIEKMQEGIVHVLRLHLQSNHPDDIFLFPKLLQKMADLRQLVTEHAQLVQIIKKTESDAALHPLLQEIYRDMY

[6] = target: T1, Peroxisome proliferator-activated receptor gamma (Homo sapiens); assay: Agonist activity at PPARgamma (unknown origin) expressed in HEK293T cells at 10 uM incubated for 14 to 16 hrs under irradiation by hybrid Gal4 reporter gene assay; format: cell-based; details: time hrs 14-16
Summary of the method: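 Gal4 hybrid reporter: HEK293T cells transiently co-transfected with Gal4–human PPARγ hinge+LBD fusion, Gal4-responsive firefly luciferase reporter and Renilla normalisation plasmid. Compound added 5 h post-transfection in Opti-MEM, 0.1% DMSO final; 14–16 h incubation. Dual-Glo read-out, firefly/Renilla ratio, fold over DMSO control. Technical duplicates, at least two independent repeats.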

[7] = target: T2, Peroxisome proliferator-activated receptor gamma; assay: as §1; summary of the method: as §2
[8] = target: T2, Peroxisome proliferator-activated receptor gamma; assay: Agonist activity at PPARy in human HepG2 cells transfected with human PPRE incubated for 14 to 16 hrs using pre-irradiated compound by firefly luciferase reporter gene assay; format: cell-based; summary of the method: as §3
[9] = target: T1, Peroxisome proliferator-activated receptor gamma (Homo sapiens); assay: Agonist activity at PPARy in human HepG2 cells transfected with human PPRE incubated for 14 to 16 hrs using pre-irradiated compound by firefly luciferase reporter gene assay relative to control; format: cell-based; details: filed as agonist, time hrs 14-16; summary of the method: as §3

With `Cc1ccccc1-c1ccc(/N=N/c2ccc(CC3SC(=O)NC3=O)cc2)cc1` (centres undefined) the Activity [1] was “inactive”, the Activity [2] was “Active” and the EC50 [3] was 2.8 µM.
`O=C1NC(=O)C(Cc2ccc(/N=N\c3ccc(C(F)(F)F)cc3)cc2)S1` (centres undefined) showed an EC50 [3] of 6.5 µM.
`O=C1NC(=S)NC(=O)C1=Cc1ccc(/N=N/c2ccccc2)cc1` was tested, and the Activity [4] was “inactive”, the Activity [5] was “inactive” and the Activity [6] was “inactive”.
`O=C1NC(=O)C(Cc2ccc(/N=N/c3ccc(C(F)(F)F)cc3)cc2)S1` (centres undefined) gave an EC50 [3] of 2.2 µM.
For `O=C1NC(=O)C(Cc2ccc(/N=N/c3ccccc3)cc2)S1` (centres undefined), the Activity [4] was “inactive” and the EC50 [3] was 2.2 µM.
In the case of `Cc1ccccc1-c1ccc(/N=N\c2ccc(CC3SC(=O)NC3=O)cc2)cc1` (centres undefined), the Kd [7] is reported as 9.3 µM, the EC50 [8] is reported as 0.9 µM and the fold change (FC) [9] is reported as 2.4. For the same compound, the EC50 [3] was 6.4 µM.
With `O=C1NC(=O)C(Cc2ccc(/N=N\c3ccccc3)cc2)S1` (centres undefined) the EC50 [3] was 6.3 µM.
`O=C1NC(=O)C(Cc2ccc(/N=N\c3ccc(Cl)cc3)cc2)S1` (centres undefined) gave an EC50 [3] of 7 µM.
`O=C(c1ccccc1)c1ccccc1N[C@@H](Cc1ccc(/N=N/c2ccccc2)cc1)C(=O)O` was tested, and the Activity [4] was “inactive” and the Activity [5] was “inactive”.
In the case of `O=C1NC(=O)C(Cc2ccc(/N=N/c3ccc(Cl)cc3)cc2)S1` (centres undefined), the EC50 [3] is reported as 2.9 µM.
